Measurements reported in ChEMBL document CHEMBL1137426, “Bivalent inhibitors of glutathione S-transferase: the effect of spacer length on isozyme selectivity” (Bioorg Med Chem Lett, 2006).

Key:
[1] = target: T1, Glutathione S-transferase A1 (Homo sapiens, UniProt P08263); assay: Inhibition of GST A1-1
T1 sequence (P08263 whole entry): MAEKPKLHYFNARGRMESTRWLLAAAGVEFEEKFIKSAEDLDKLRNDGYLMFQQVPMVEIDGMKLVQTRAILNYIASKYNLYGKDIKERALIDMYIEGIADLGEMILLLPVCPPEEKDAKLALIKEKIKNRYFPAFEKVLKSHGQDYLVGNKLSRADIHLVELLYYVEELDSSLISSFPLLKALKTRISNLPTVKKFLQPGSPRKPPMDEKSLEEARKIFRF

Homo sapiens = species: Homo sapiens; assay: Selectivity for GST A1-1 over GST P1-1
Outline: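 Ratio of IC50s from CDNB–GSH conjugation assays. Each E. coli-expressed, purified enzyme at 20 nM, GSH and CDNB at the respective K_M. Inhibitor diluted from DMSO stock into water, final DMSO <1%. Absorbance at 340 nm for 1 min, four-log concentration span, triplicate.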

[2] = target: Glutathione S-transferase P (Homo sapiens, UniProt P09211); assay: Inhibition of GST P1-1
Chain of Glutathione S-transferase P (P09211 whole entry): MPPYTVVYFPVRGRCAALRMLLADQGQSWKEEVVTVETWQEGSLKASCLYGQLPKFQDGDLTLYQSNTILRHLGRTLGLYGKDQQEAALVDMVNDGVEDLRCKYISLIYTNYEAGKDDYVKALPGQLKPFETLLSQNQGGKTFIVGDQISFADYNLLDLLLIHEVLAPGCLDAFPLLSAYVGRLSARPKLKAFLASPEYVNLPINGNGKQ

IC50 [1] [nM]	Selectivity ratio (Homo sapiens)	IC50 [2] [nM]	Structure (SMILES)
5000	–	–	C=C(CC)C(=O)c1ccc(OCC(=O)O)c(Cl)c1Cl [ETHACRYNIC ACID]
13800	1.1	15000	C=C(CC)C(=O)c1ccc(OCC(=O)NCCCC(=O)NCc2cccc(C(N)=O)c2)c(Cl)c1Cl
24	29	704	C=C(CC)C(=O)c1ccc(OCC(=O)NCC(=O)NCc2cc(CNC(=O)CNC(=O)COc3ccc(C(=O)C(=C)CC)c(Cl)c3Cl)cc(C(N)=O)c2)c(Cl)c1Cl
32.7	30	–	C=C(CC)C(=O)c1ccc(OCC(=O)NCc2cc(CNC(=O)COc3ccc(C(=O)C(=C)CC)c(Cl)c3Cl)cc(C(N)=O)c2)c(Cl)c1Cl
